Experimental data from ChEMBL document CHEMBL1133018, “Deltorphin II analogues with 6-hydroxy-2-aminotetralin-2-carboxylic acid in position 1” (J Med Chem, 2000).
*1 amine or outer side, *2 acyl side, *3 side chain or, on linkers, in order; H or OH if unused. Where a SMILES comes first, the peptide text is derived from it. [ ]: non-standard residue; d: D form. X1 = O=C([C@@]1(N[*:1])CCc2cc(O)ccc2C1)[*:2]; X2 = O=C([C@]1(N[*:1])CCc2cc(O)ccc2C1)[*:2]

Legend:
[1] = target: T1, Delta-type opioid receptor (Rattus norvegicus, UniProt P33533); experiment: Binding affinities against delta 2 opioid receptor of rat brain using [3H]Ile5,6-deltorphin II as radioligand.
Procedure, shortened: (§1)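 Wistar rat brain (minus cerebellum) membranes, 300-500 µg protein, 50 mM Tris-HCl pH 7.4. Displacement of [3H]pClPhe4-DPDPE (0.8 nM, 25 °C, 90 min) or [3H]Ile5,6-deltorphin II (0.5 nM, 35 °C, 45 min). Filtration, scintillation counting. Nonspecific binding defined with 10 µM naloxone. Ki as mean ± SEM of 3-5 runs in duplicate; Hill slopes also fitted.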

[2] = target: Delta-type opioid receptor (Rattus norvegicus) (UniProt P33533)
[3] = target: T1, Delta-type opioid receptor; experiment: Binding affinities against Opioid receptor delta 1 of rat brain using [3H]p-Cl-Phe4-DPDPE as radioligand.; procedure, shortened: as §1
[4] = target: Mu-type opioid receptor (Cavia porcellus, UniProt P97266); experiment: inhibitory concentration for inhibition of electrically induced smooth muscle contractions of GPI (guinea pig ileum) myenteric-plexus-longitudinal muscle strips.; format: functional, tissue-based
Procedure, shortened: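 Longitudinal muscle-myenteric plexus strips from ileum of male guinea pigs (400-600 g), electrically stimulated under standard conditions. IC50 taken as 50% inhibition of twitch, mean ± SEM of 4-6 measurements. Where no IC50 was reached, % inhibition is given at 10^-6 or 10^-5 M (n = 4).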

[5] = target: Delta-type opioid receptor (Rattus norvegicus) (UniProt P33533); remark: listed apart in the source
[6] = organism: Rattus norvegicus; experiment: Stimulation of [35S]GTP-gamma-S, binding at the concentration of 0.1 uM.; format: functional
Procedure, shortened: (§2)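 Rat frontal cortex crude membranes, 10 µg protein, in 50 mM Tris-HCl with 1 mM EGTA, 3 mM MgCl2, 100 mM NaCl. Incubated with 30 µM GDP and 0.05 nM [35S]GTPγS, 1 h at 30 °C. Nonspecific binding taken with 10 µM unlabeled GTPγS. Filtered and counted. Stimulation expressed as % of specific binding, mean ± SEM of three triplicate experiments.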

[7] = target: Mu-type opioid receptor (Rattus norvegicus) (UniProt P33535)
[8] = target: Delta-type opioid receptor (Rattus norvegicus) (UniProt P33533); remark: listed apart in the source
[9] = organism: Rattus norvegicus; experiment: Stimulation of [35S]GTP-gamma-S, binding at the concentration of 1 uM.; format: functional; procedure, shortened: as §2
[10] = target: Mu-type opioid receptor (Rattus norvegicus) (UniProt P33535); remark: listed apart in the source

Chain of Delta-type opioid receptor (Rattus norvegicus) (P33533 whole entry): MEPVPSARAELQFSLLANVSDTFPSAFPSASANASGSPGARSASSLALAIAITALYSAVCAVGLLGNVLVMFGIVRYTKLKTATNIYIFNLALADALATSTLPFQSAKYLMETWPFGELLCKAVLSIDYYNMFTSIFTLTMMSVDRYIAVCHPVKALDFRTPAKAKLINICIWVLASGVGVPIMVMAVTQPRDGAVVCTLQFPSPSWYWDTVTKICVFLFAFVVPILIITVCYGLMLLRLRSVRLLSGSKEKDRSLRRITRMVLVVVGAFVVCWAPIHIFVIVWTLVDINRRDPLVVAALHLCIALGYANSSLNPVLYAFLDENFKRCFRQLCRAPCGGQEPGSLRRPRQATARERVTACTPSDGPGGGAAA
T1 sequence (P33533 whole entry): as above
Chain of Mu-type opioid receptor (Rattus norvegicus) (P33535 whole entry, looked up): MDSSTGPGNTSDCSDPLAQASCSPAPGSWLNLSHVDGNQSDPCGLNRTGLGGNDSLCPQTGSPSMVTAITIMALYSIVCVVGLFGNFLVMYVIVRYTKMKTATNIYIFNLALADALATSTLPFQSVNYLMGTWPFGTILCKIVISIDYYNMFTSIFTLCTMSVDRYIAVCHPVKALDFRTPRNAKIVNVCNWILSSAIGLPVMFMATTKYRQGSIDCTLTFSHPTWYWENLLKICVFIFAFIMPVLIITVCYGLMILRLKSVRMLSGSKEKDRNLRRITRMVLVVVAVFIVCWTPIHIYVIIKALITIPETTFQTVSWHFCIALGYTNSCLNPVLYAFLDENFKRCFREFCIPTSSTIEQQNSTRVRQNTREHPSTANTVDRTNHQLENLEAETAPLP
Chain of Mu-type opioid receptor (P97266 whole entry): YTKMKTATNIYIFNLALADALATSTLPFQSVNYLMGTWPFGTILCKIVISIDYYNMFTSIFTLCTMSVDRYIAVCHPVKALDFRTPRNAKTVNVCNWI

Compound | Ki [1] | Hill coefficient [2] | Ki [3] | IC50 [4] | Hill coefficient [5] | Stimulation [6] | Hill coefficient [7] | Hill coefficient [8] | Stimulation [9] | Hill coefficient [10]
CC[C@H](C)[C@H](NC(=O)[C@H](CCC(=O)O)NC(=O)[C@H](Cc1ccccc1)NC(=O)[C@H](C)NC(=O)[C@@]1(N)CCc2cc(O)ccc2C1)C(=O)N[C@H](C(=O)NCC(N)=O)[C@@H](C)CC (H-[X1]AFEIIG-NH2) | 0.34 nM | -0.34 | 0.16 nM | 5130 nM | -0.69 | 155% | -1.01 |  |  | 
CC[C@H](C)[C@H](NC(=O)[C@H](CCC(=O)O)NC(=O)[C@H](Cc1ccccc1)NC(=O)[C@H](C)NC(=O)[C@]1(N)CCc2cc(O)ccc2C1)C(=O)N[C@H](C(=O)NCC(N)=O)[C@@H](C)CC (H-[X2]AFEIIG-NH2) | 1 nM |  | 0.94 nM | > 10000 nM | -0.5 |  |  | -0.42 | 136.9% | -1.09
